Measured values as given in ChEMBL document CHEMBL5038663, “Probing the Requirements for Dual Angiotensin-Converting Enzyme C-Domain Selective/Neprilysin Inhibition” (J Med Chem, 2022).

Assays:
[1] = target: T1, Angiotensin-converting enzyme (Homo sapiens, UniProt P12821); test: Inhibition of recombinant human ACE C-domain expressed in CHO cells using Cbz-Phe-His-Leu as substrate preincubated for 15 mins followed by substrate addition and measured after 10 mins by fluorescence spectrophotometric analysis
T1 sequence (P12821 whole entry): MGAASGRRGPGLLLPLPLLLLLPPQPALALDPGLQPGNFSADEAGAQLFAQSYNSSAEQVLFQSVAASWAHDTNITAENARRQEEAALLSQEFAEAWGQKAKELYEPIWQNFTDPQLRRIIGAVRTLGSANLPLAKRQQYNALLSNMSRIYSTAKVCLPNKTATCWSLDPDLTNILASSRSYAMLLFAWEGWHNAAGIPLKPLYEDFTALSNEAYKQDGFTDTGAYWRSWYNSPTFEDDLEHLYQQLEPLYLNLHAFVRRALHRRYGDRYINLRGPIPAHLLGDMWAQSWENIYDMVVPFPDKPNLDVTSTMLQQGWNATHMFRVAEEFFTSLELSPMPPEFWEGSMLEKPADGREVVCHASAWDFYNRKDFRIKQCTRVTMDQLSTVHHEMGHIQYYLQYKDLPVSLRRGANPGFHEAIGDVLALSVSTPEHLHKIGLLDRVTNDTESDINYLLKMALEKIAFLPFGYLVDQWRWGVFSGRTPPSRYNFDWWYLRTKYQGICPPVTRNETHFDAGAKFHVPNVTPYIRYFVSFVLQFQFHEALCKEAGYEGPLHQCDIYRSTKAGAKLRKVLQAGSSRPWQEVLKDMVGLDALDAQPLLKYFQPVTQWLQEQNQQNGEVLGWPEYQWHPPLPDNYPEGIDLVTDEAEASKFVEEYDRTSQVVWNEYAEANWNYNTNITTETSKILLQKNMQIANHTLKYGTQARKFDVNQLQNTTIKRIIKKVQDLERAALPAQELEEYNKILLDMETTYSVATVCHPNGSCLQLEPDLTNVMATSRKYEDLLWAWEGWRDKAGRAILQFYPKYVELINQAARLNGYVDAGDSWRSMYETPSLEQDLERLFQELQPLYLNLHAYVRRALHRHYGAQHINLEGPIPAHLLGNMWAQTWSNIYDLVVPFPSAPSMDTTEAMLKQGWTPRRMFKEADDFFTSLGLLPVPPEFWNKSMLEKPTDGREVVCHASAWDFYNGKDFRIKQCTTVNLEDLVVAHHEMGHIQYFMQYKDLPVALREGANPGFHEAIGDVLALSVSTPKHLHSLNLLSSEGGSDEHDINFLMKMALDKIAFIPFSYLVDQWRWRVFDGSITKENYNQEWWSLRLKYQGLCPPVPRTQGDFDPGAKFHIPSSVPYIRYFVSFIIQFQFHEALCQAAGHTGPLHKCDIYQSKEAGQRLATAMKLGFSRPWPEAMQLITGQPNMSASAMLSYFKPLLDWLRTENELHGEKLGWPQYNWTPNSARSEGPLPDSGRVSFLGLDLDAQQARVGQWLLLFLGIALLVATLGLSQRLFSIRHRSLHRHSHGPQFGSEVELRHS
Method in brief: (§1)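 Fully glycosylated single-domain human ACE (C-domain D629, N-domain Δ36NJ) from CHO cells. Two-fold inhibitor dilution in 100 mM potassium phosphate pH 8.3, 300 mM NaCl, 10 μM ZnCl₂. Preincubation 15 min at 22 °C. 10 min at 37 °C, stopped with NaOH/o-phthalaldehyde, then HCl. Triplicates, n ≥ 2 independent experiments.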

[2] = target: T1, Angiotensin-converting enzyme; test: Inhibition of recombinant human ACE N-domain expressed in CHO cells using Cbz-Phe-His-Leu as substrate preincubated for 15 mins followed by substrate addition and measured after 10 mins by fluorescence spectrophotometric analysis; method in brief: as §1
Homo sapiens = species: Homo sapiens; test: Selectivity ratio of Ki for human ACE N-domain expressed in CHO cells to Ki for human ACE C-domain expressed in CHO cells; assay type: cell-based
Method in brief: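 Ki for each ACE domain from IC50 by Cheng-Prusoff for competitive inhibition, Ki = IC50/(1 + [S]/Km). […] Ratio taken as N-domain Ki over C-domain Ki.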

Neprilysin = Neprilysin (Homo sapiens, UniProt P08473); test: Inhibition of hGH-8His-NEP expressed in CHO cells preincubated for 15 mins followed by […] peptide substrate addition by fluorescence spectrophotometric analysis; assay type: cell-based
Chain of Neprilysin (P08473 whole entry, the tested form may be a part): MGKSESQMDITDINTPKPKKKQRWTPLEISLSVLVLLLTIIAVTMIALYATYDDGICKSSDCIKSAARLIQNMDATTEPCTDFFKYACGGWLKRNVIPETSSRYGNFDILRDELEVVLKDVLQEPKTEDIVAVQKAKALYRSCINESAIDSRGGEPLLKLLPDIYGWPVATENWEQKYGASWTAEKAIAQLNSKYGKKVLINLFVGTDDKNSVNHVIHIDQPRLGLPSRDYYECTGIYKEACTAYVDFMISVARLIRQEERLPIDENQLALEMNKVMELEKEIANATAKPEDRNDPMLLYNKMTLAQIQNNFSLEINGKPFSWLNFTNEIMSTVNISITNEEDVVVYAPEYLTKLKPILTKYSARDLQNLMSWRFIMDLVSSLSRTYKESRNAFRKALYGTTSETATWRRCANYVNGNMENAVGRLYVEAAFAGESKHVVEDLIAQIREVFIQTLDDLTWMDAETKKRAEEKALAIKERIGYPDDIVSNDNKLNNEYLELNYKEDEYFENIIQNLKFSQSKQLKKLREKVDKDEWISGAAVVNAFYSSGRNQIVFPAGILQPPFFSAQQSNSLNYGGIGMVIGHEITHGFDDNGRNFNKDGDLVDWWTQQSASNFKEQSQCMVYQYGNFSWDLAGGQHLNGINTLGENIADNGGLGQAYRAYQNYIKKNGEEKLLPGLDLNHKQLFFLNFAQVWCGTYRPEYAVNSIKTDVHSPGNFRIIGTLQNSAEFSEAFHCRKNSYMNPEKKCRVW
Method in brief: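 Secreted glycosylated human NEP ectodomain (hGH-8His fusion) from CHO cells, purified by cobalt affinity. Two-fold inhibitor serial dilution in 50 mM Tris pH 8.3, 0.05% Brij-35, 300 mM NaCl, 10 μM ZnCl₂. Enzyme and inhibitor preincubated 15 min at 22 °C. […] Continuous fluorescence at ex 320/em 405 nm. Triplicates, n ≥ 2 independent experiments.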

Ki [1]	Ki [2]	Ki (Neprilysin)	SMILES	Ratio Ki (Homo sapiens)
9 nM	1700 nM	> 150000 nM	NCCCC[C@H](N[C@@H](CCc1ccccc1)C(=O)O)C(=O)N[C@@H](Cc1c[nH]c2ccccc12)C(=O)O	189
100 nM	3790 nM	19000 nM	CCCC[C@H](N[C@@H](CCc1ccccc1)C(=O)O)C(=O)N[C@@H](Cc1c[nH]c2ccccc12)C(=O)O	37
440 nM	3400 nM	> 50000 nM	Cc1ccc([C@H]2CC[C@@H](C(=O)O)N2C(=O)CN[C@@H](CCc2ccccc2)C(=O)O)cc1	8
35 nM	120 nM	600 nM	CCCC[C@H](N[C@@H](CCc1ccccc1)C(=O)O)C(=O)N[C@@H](Cc1ccc(O)cc1)C(=O)O	3.5
